# Data from paper PMC4050191 (FEBS Open Bio, 2014).
# Changes are numbered by the printed parent chain. Values joined by “and” are separate entries in the source; they are usually repeats but may differ in a detail not shown here. Identical values can stand only once. Like-named read-outs stand apart in the source and are kept apart here.
# T1: human centrin 1, full-length (human, UniProt Q12798 1-172)
# T1 sequence: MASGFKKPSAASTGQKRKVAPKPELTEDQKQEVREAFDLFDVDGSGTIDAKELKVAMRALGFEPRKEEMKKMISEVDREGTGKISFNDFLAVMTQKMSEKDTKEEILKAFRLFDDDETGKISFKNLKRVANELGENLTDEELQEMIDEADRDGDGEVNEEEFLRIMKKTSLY
# T2: human centrin 1 T138D, full-length (human, UniProt Q12798 1-172, T138D)
# T2 sequence: T1 sequence with T138D
# What was measured:
# [1] = system: HsCen1 (full-length human centrin 1); assay: ITC, peptide binding to full-length HsCen1
# How it was run: (§1)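 Recombinant human centrin (full-length or C-terminal domain; Asp variants made by double-PCR mutagenesis) was expressed in E. coli BL21(DE3), heat-treated at 63 °C, then purified by ion-exchange, phenyl and gel-filtration chromatography. ITC at 30 °C: 10 μM centrin titrated with 100 μM N-acetylated, C-amidated peptide in 50 mM MOPS, 100 mM NaCl, pH 7.5, plus 1 mM CaCl₂ or 2 mM EDTA. Dilution heats subtracted; data fitted for n, Ka and ΔH.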
# [2] = system: HsC1P (human centrin 1 phosphorylated by CK2 at T138); assay: ITC, peptide binding to CK2-phosphorylated HsCen1; settings: EDTA / absence of Ca2+; phosphorylated versus unphosphorylated centrin 1
# [3] = biological target: CK2 (catalytic α and regulatory β subunits complex) (Homo sapiens, UniProt P67870+P68400); assay: In vitro phosphorylation by CK2, HPLC quantification; format: biochemical; settings: for reduction of phosphorylation by addition of Ca2+: CK2, 37 °C
# Sequence of CK2 (catalytic α and regulatory β subunits complex) (P68400 whole entry): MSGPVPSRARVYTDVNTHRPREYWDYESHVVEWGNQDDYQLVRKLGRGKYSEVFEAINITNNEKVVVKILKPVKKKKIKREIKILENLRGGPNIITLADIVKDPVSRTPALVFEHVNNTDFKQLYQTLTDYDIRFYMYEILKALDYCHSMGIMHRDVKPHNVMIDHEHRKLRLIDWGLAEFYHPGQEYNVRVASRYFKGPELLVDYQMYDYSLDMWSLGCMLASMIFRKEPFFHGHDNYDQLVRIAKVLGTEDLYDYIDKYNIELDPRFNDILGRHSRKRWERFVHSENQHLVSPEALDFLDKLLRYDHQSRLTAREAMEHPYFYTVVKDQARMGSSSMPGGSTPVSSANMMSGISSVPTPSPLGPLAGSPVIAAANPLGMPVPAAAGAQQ
# Sequence of CK2 (catalytic α and regulatory β subunits complex) (P67870 whole entry partner): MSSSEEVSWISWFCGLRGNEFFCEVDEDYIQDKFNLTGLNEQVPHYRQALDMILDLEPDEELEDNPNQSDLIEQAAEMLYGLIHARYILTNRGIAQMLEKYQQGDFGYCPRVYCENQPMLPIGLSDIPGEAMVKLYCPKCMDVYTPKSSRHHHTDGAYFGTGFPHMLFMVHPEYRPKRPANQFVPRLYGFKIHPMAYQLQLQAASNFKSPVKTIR
# [4] = biological target: transducin β (Trd) 325-340 (UniProt P62873); assay: ITC, peptide titrated into centrin; settings: reference: wild type C-HsCen1; sites T138
# [5] = biological target: human centrin 1, full-length (human) (UniProt Q12798); assay: ITC
# C-HsCen2-T138D = assay: ITC, peptide binding to C-HsCen2 T138D; set-up: species or system human; settings: presence of Ca2+; versus C-HsCen2 wild type
# How it was run: as §1
# C-HsCen2-S158D = assay: ITC, peptide binding to C-HsCen2 S158D; set-up: species or system human; settings: versus C-HsCen2 wild type
# How it was run: as §1
# C-HsCen2 T138D-S158D = assay: ITC, peptide binding to C-HsCen2 T138D-S158D; set-up: species or system human; settings: presence of Ca2+; versus C-HsCen2 wild type
# How it was run: as §1
# [6] = biological target: T3, C-terminal domain of human centrin 1 (M93-Y172) (human, UniProt Q12798 93-172); assay: ITC
# [7] = biological target: T1, human centrin 1, full-length; assay: ITC
# [8] = biological target: T2, human centrin 1 T138D, full-length; assay: ITC
# [9] = biological target: T4, C-terminal domain of human centrin 2 T138D-S158D (human, UniProt P41208 93-172, T138D | S158D); assay: ITC
# T4 sequence (P41208 93-172 T138D/S158D): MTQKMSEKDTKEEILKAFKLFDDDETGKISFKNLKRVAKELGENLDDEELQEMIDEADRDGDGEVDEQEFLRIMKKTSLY
# [10] = biological target: T5, C-terminal domain of human centrin 2 (M93-Y172) (human, UniProt P41208 93-172); assay: ITC
# T5 sequence (P41208 93-172): as the sequence (P41208 93-172 T138D/S158D) above, with D46T, D66S counted along it
# [11] = biological target: T6, C-terminal domain of human centrin 2 T138D (human, UniProt P41208 93-172, T138D); assay: ITC
# T6 sequence (P41208 93-172 T138D): as the sequence (P41208 93-172 T138D/S158D) above, with D66S counted along it
# [12] = biological target: T7, C-terminal domain of human centrin 2 S158D (human, UniProt P41208 93-172, S158D); assay: ITC
# T7 sequence (P41208 93-172 S158D): as the sequence (P41208 93-172 T138D/S158D) above, with D46T counted along it
# [13] = biological target: T3, C-terminal domain of human centrin 1 …; assay: ITC; remark: listed apart in the source
# [14] = biological target: T1, human centrin 1, full-length; assay: ITC; remark: listed apart in the source
# [15] = biological target: T2, human centrin 1 T138D, full-length; assay: ITC; remark: listed apart in the source
# [16] = biological target: T4, C-terminal domain of human centrin 2 …; assay: ITC; remark: listed apart in the source
# [17] = biological target: T5, C-terminal domain of human centrin 2 …; assay: ITC; remark: listed apart in the source
# [18] = biological target: T6, C-terminal domain of human centrin 2 …; assay: ITC; remark: listed apart in the source
# [19] = biological target: T7, C-terminal domain of human centrin 2 …; assay: ITC; remark: listed apart in the source
# [20] = biological target: C-terminal domain of human centrin 1 T138D (human); assay: ITC
# [21] = after 5 h, without Ca2+ (Fig. 1A, B)
# [22] = after 3 h at 37 °C, EGTA, HPLC peak integration
# [23] = after 3 h at 37 °C, presence of Ca2+
molecule,measurement,setting,value
677-SQHNRQLLRGALRRWK-692 [R18-Sfi1],equilibrium association constant Ka,"[1]; presence of Ca2+, centrin 1, ITC, one-site binding model",2.5 10^8 M^−1
same,factor of reduction of binding by phosphorylation at T138,[2],10
C-HsCen2-K131N: K131N variant of the C-terminal domain of human centrin 2,increase in phosphorylation by the mutation versus wild type,[3]; after 5 h,12%
same,protein phosphorylated by CK2,[3]; [21],60%
"C-HsCen1: C-terminal domain (M93-Y172) of human centrin 1, recombinant; here as CK2 substrate",reduction of phosphorylation by addition of Ca2+,[3],30%
same,protein phosphorylated by CK2,[3]; [22],62%
same,protein phosphorylated by CK2,[3]; [23],30%
same,protein phosphorylated by CK2,[3]; [21],80%
same,protein phosphorylated by CK2,"[3]; after 10 h, presence of EGTA",95%
same,protein phosphorylated by CK2,"[3]; after 48 h, presence of Ca2+",80%
same,time after which 95% phosphorylation was achieved,[3]; presence of Ca2+,48 h
"human centrin 1 (HsCen1) C-terminal domain, 93-172 (from UniProt Q12798) C-HsCen1 T138D",other: Ka,[4],weaker; reference 0.54 (0.3)
"human centrin 1 (HsCen1) C-terminal domain, 93-172 (from UniProt Q12798) C-HsCen1 T138E",other: Ka,[4],weaker; reference 0.54 (0.3)
C-HsCen2-S158D: S158D phosphomimetic variant of the C-terminal domain of human centrin 2,factor of reduction of the phosphorylation rate at T138,"[3]; C-HsCen2-S158D versus S158A variant, without Ca2+",1.36
same,factor of reduction of the phosphorylation rate at T138,"[3]; C-HsCen2-S158D, presence of Ca2+",2.1
"HsTrB, transducin β-derived peptide 325-340 (last WD repeat)",Ka,[5],170000 M⁻¹
same,dH,[5],-12.2 kcal/mol
C-HsCen1N131K: N131K variant of the C-terminal domain of human centrin 1,reduction of phosphorylation by addition of Ca2+,[3],40%
same,reduction of phosphorylation by the mutation versus wild type,[3]; after 5 h,30%
same,protein phosphorylated by CK2,[3]; [21],50%
641-RADLHHQHSVLHRALQAWVT-660 [R17-Sfi1],factor of decrease of binding constant of HsCen1 compared with R18-Sfi1,[1]; absence of Ca2+,10
same,factor of increase of affinity by the T138D mutation,C-HsCen2-T138D,3
same,factor of reduction of affinity by the S158D mutation,C-HsCen2-S158D; absence of Ca2+,4.7
same,factor of increase of affinity by the S158D mutation,C-HsCen2-S158D; presence of Ca2+,5
same,factor of increase of affinity by the T138D-S158D double mutation,C-HsCen2 T138D-S158D,2
"C-HsCen2: C-terminal domain (M93-Y172) of human centrin 2, recombinant; here as CK2 substrate",protein phosphorylated by CK2,[3]; [22],45%
same,protein phosphorylated by CK2,[3]; [23],15%
same,protein phosphorylated by CK2,[3]; [21],48%
same,protein phosphorylated by CK2,"[3]; after 48 h, presence of Ca2+",50%
"HsTrBW332L, transducin β peptide 325-340 W332L",Ka,[5],130000 M⁻¹
same,dH,[5],-10.6 kcal/mol
"Ac-NWKLLAKGLLIRERLKR-NH2 [P17-XPC, 17-residue peptide of human XPC]",Ka,[6],8.25e+06 M⁻¹
same,dH,[6],-28.1 kcal/mol
same,Ka,[7],1.22e+07 M⁻¹
same,dH,[7],-28.4 kcal/mol
same,stoichiometry N,[7],0.98
same,Ka,[8],2.9e+06 M⁻¹
same,dH,[8],-30.2 kcal/mol
same,stoichiometry N,[8],0.92
same,Ka,[9],800000 M⁻¹
same,dH,[9],-26.8 kcal/mol
same,Ka,[10],7.35e+06 M⁻¹
same,dH,[10],-29.3 kcal/mol
same,stoichiometry N,[10],0.95
same,Ka,[11],2.5e+06 M⁻¹
same,dH,[11],-32.7 kcal/mol
same,stoichiometry N,[11],0.94
same,dH,[12],-23.8 kcal/mol
same,Ka,[13],3.96e+07 M⁻¹
same,dH,[13],-23.3 kcal/mol
same,stoichiometry N,[13],0.93
same,Ka,[14],5.25e+07 M⁻¹
same,dH,[14],-28.4 kcal/mol
same,stoichiometry N,[14],1.04
same,Ka,[15],1.02e+08 M⁻¹
same,dH,[15],-28.5 kcal/mol
same,stoichiometry N,[15],0.95
same,dH,[16],-23.9 kcal/mol
same,stoichiometry N,[16],1.18
same,Ka,[17],5.27e+07 M⁻¹
same,dH,[17],-23.4 kcal/mol
same,stoichiometry N,[17],0.81
same,Ka,[18],2.71e+07 M⁻¹
same,dH,[18],-24 kcal/mol
same,stoichiometry N,[18],0.82
same,Ka,[19],4.31e+07 M⁻¹
same,dH,[19],-23 kcal/mol
same,stoichiometry N,[19],0.89
"Ac-MAVATGSWDSFLKIWN-NH2 [HsTrB, transducin β-derived peptide 325-340 (last WD repeat)]",dH,[20],-9.97 kcal/mol
same,Ka,[15],180000 M⁻¹
same,dH,[15],-8.14 kcal/mol
same,stoichiometry N,[15],0.75
"Ac-RADLHHQHSVLHRALQAWVT-NH2 [HsSfiR17, repeat 17 peptide of human Sfi1 (641-660)]",Ka,[6],120000 M⁻¹
same,dH,[6],-43.1 kcal/mol
same,stoichiometry N,[6],0.88
same,Ka,[7],347000 M⁻¹
same,dH,[7],-19.2 kcal/mol
same,stoichiometry N,[7],1.12
same,Ka,[10],190000 M⁻¹
same,dH,[10],-31.3 kcal/mol
same,stoichiometry N,[10],0.72
same,Ka,[11],230000 M⁻¹
same,dH,[11],-9.76 kcal/mol
same,stoichiometry N,[11],0.75
same,Ka,[12],40000 M⁻¹
same,dH,[12],-38.5 kcal/mol
same,stoichiometry N,[12],0.77
same,Ka,[13],1.25e+08 M⁻¹
same,dH,[13],-18 kcal/mol
same,stoichiometry N,[13],1.21
same,Ka,[16],3.5e+07 M⁻¹
same,dH,[16],-22.4 kcal/mol
same,stoichiometry N,[16],0.91
same,Ka,[17],1.82e+07 M⁻¹
same,dH,[17],-20.2 kcal/mol
same,stoichiometry N,[17],0.95
same,Ka,[18],4.54e+07 M⁻¹
same,dH,[18],-24.3 kcal/mol
same,stoichiometry N,[18],0.86
same,Ka,[19],1.01e+08 M⁻¹
same,dH,[19],-25.9 kcal/mol
same,stoichiometry N,[19],0.7
"Ac-SQHNRQLLRGALRRWK-NH2 [HsSfiR18, repeat 18 peptide of human Sfi1 (677-692)]",Ka,[6],3.56e+06 M⁻¹
same,dH,[6],-29.8 kcal/mol
same,stoichiometry N,[6],1.03
same,Ka,[7],3.47e+06 M⁻¹
same,dH,[7],-34.7 kcal/mol
same,stoichiometry N,[7],0.88
same,Ka,[8],875000 M⁻¹
same,dH,[8],-36.4 kcal/mol
same,stoichiometry N,[8],0.83
same,Ka,[13],8.15e+07 M⁻¹
same,dH,[13],-22.5 kcal/mol
same,stoichiometry N,[13],0.99
same,Ka,[14],2.49e+08 M⁻¹
same,dH,[14],-35.5 kcal/mol
same,stoichiometry N,[14],0.88
same,Ka,[15],2.39e+08 M⁻¹
same,dH,[15],-36.7 kcal/mol
same,stoichiometry N,[15],0.77
"Ac-TVWAQLARHLVSHQHHLDAR-NH2 [HsSfi1R17inv, repeat 17 peptide of human Sfi1 in reversed sequence orientation]",Ka,[6],690000 M⁻¹
same,dH,[6],-26.6 kcal/mol
same,stoichiometry N,[6],0.825
same,dH,[10],-20.1 kcal/mol and -22 kcal/mol
same,stoichiometry N,[10],0.91 and 1.09
same,Ka,[13],1.49e+08 M⁻¹
same,dH,[13],-21.6 kcal/mol
same,stoichiometry N,[13],0.8
